Assay [1] deals with Staphylococcus aureus. Put plainly: Antibacterial activity against Staphylococcus aureus ATCC 29213 assessed as growth inhibition at 1 to 600 ug/mL after 18 hrs by broth microdilution method. Format: functional, organism-based. An outline of the steps:
(§1)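 Frozen stocks (-80 °C, tryptic soy broth with 15% glycerol); S. aureus subcultured on blood agar and identified by catalase, coagulase and clumping factor. Inoculum at 0.5 McFarland. DMSO-dissolved compounds 1–600 µg/mL in Mueller–Hinton broth, 37 °C 18 h, OD600 read with and without compound. MIC = lowest concentration preventing growth; triplicates, per CLSI.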
On the technique in general: Dilution methods test growth across graded concentrations, often in twofold steps.

For assay [2], the system named is Escherichia coli. Put plainly: Antibacterial activity against Escherichia coli NCTC 8192 assessed as growth inhibition at 1 to 600 ug/mL after 18 hrs by broth microdilution method. Format: functional, organism-based.
The next assay has as its system Candida albicans. Put plainly: Antifungal activity against Candida albicans ATCC 10231 assessed as growth inhibition at 1 to 600 ug/mL after 18 hrs by broth microdilution method. The class given is functional, organism-based.
In assay [3] the test system is Staphylococcus epidermidis. Put plainly: Antibacterial activity against Staphylococcus epidermidis ATCC 12228 assessed as growth inhibition at 1 to 600 ug/mL after 18 hrs by broth microdilution method. The class given is functional, organism-based.
In the next assay the test system is Proteus vulgaris. Put plainly: Antibacterial activity against Proteus vulgaris ATCC 49990 assessed as growth inhibition at 1 to 600 ug/mL after 18 hrs by broth microdilution method. The class given is functional, organism-based.
The subject of another assay is Enterococcus faecalis. Put plainly: Antibacterial activity against Enterococcus faecalis ATCC 29212 assessed as growth inhibition at 1 to 600 ug/mL after 18 hrs by broth microdilution method. Format: functional, organism-based.
Assay [4] concerns Staphylococcus aureus. Put plainly: Antibacterial activity against Staphylococcus aureus ATCC 6538 assessed as growth inhibition at 1 to 600 ug/mL after 18 hrs by broth microdilution method. The class given is functional, organism-based. A digest of the protocol: as §1
The next assay has as its system Pseudomonas aeruginosa. Put plainly: Antibacterial activity against Pseudomonas aeruginosa NCTC 6249 assessed as growth inhibition at 1 to 600 ug/mL after 18 hrs by broth microdilution method. The class given is functional, organism-based.
Another assay concerns Proteus mirabilis. Put plainly: Antibacterial activity against Proteus mirabilis ATCC 29906 assessed as growth inhibition at 1 to 600 ug/mL after 18 hrs by broth microdilution method. Format: functional.
In assay [5] the test system is Staphylococcus epidermidis. Put plainly: Bactericidal activity against Staphylococcus epidermidis ATCC 12228 after 18 hrs by broth microdilution method. The settings on record: ATCC 12228, 18 h. The class given is functional. A digest of the protocol:
(§2)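 Broth microdilution, then contents of wells without visible growth plated onto Mueller–Hinton agar and incubated 35 °C for 18 h. Triplicates, per CLSI.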

Assay [6] has as its system Staphylococcus aureus. Put plainly: Bactericidal activity against Staphylococcus aureus ATCC 6538 after 18 hrs by broth microdilution method. Format: functional. The conditions noted are these: ATCC 6538, 18 h. An outline of the steps: as §2
Assay [7] relates to Staphylococcus aureus. Put plainly: Bactericidal activity against Staphylococcus aureus ATCC 29213 after 18 hrs by broth microdilution method. Format: functional. The conditions noted are these: ATCC 29213, 18 h. An outline of the steps:
as §2

Assay [8] has as its system Staphylococcus epidermidis. Put plainly: Antibacterial activity against Staphylococcus epidermidis ATCC 12228 assessed as growth inhibition after 18 hrs by broth microdilution method. Format: functional. The conditions noted are these: ATCC 12228, 18 h. An outline of the steps: (§3)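 Frozen stocks (-80 °C, tryptic soy broth with 15% glycerol); S. aureus subcultured on blood agar and identified by catalase, coagulase and clumping factor. Inoculum at 0.5 McFarland. MIC = lowest concentration preventing growth; triplicates, per CLSI.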

Assay [9] relates to Escherichia coli. Put plainly: Bactericidal activity against Escherichia coli NCTC 8192 after 18 hrs by broth microdilution method. The class given is functional. The settings on record: NCTC 8192, 18 h. An outline of the steps:
as §2

Assay [10] deals with Staphylococcus aureus. Put plainly: Antibacterial activity against Staphylococcus aureus ATCC 29213 assessed as growth inhibition after 18 hrs by broth microdilution method. Format: functional. The settings on record: ATCC 29213, 18 h. An outline of the steps:
(§4)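 Broth microdilution in Mueller–Hinton broth with 1–600 µg/mL compound added from DMSO stocks. Inoculum adjusted to 0.5 McFarland. Strains stored at -80 °C and subcultured on blood agar before use. Incubation 37 °C for 18 h with OD600 read. MIC taken as the lowest concentration preventing growth, run in triplicate following CLSI. Vancomycin and oxacillin served as controls.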

For assay [11], the system named is Escherichia coli. Put plainly: Antibacterial activity against Escherichia coli NCTC 8192 assessed as growth inhibition after 18 hrs by broth microdilution method. The class given is functional. The conditions noted are these: NCTC 8192, 18 h. An outline of the steps: as §3
Assay [12] concerns Staphylococcus aureus. Put plainly: Antibacterial activity against Staphylococcus aureus ATCC 6538 assessed as growth inhibition after 18 hrs by broth microdilution method. Format: functional. The settings on record: ATCC 6538, 18 h. An outline of the steps: as §4

Values after ≈ are worked out from the molar mass of the structure shown. Active and inactive are the calls of the source.

Broadly, the MBC is the smallest concentration meeting the test's criterion for killing. What is called MIC is the lowest concentration found to suppress growth.

On to `Cc1c(C(=O)N/N=C/c2ccccc2O)[n+]([O-])cn1Cc1ccccc1`, for which the outcome (in the assay with Staphylococcus aureus [1]; in the assay with Escherichia coli [2]; in the assay on Candida albicans; in [3]; with Proteus vulgaris; in the assay on Enterococcus faecalis) was inactive. Moreover, the result with Staphylococcus aureus [4], in the assay with Pseudomonas aeruginosa and in the assay on Proteus mirabilis was inactive.

For `Cc1c(C(=O)NN=C2CCCCC2)[n+]([O-])cn1Cc1ccccc1`, the outcome (in the assay on Staphylococcus aureus [1]; with Escherichia coli [2]; with Candida albicans; in assay [3]; with Proteus vulgaris; in the assay with Enterococcus faecalis) was inactive. Besides, the outcome in the assay on Staphylococcus aureus [4], with Pseudomonas aeruginosa and in the assay with Proteus mirabilis was inactive.

Consider `O=C1CN(/N=C/c2ccc([N+](=O)[O-])o2)C(=O)N1` [NITROFURANTOIN], for which the MBC (in [5]; against Staphylococcus aureus [6]; in the assay on Staphylococcus aureus [7]; against Escherichia coli [9]) was 32 mg/L (≈ 134 µM) throughout. The minimal inhibitory concentration (MIC) in assay [8] turned out to be 8 mg/L (≈ 33.6 µM); with Staphylococcus aureus [10], 16 mg/L (≈ 67.2 µM); with Escherichia coli [11] it was 16 mg/L (≈ 67.2 µM); with Staphylococcus aureus [12], 16 mg/L (≈ 67.2 µM).

Take `O=C(N[C@H](CO)[C@H](O)c1ccc([N+](=O)[O-])cc1)C(Cl)Cl` [CHLORAMPHENICOL]: the MBC in assay [5] came out at 2 mg/L (≈ 6.19 µM); in the assay with Staphylococcus aureus [6], 4 mg/L (≈ 12.4 µM); in the assay on Staphylococcus aureus [7] it was 4 mg/L (≈ 12.4 µM); with Escherichia coli [9] it was 0.5 mg/L (≈ 1.55 µM). The MIC in [8] was determined as 0.5 mg/L (≈ 1.55 µM); in the assay with Staphylococcus aureus [10], 1 mg/L (≈ 3.09 µM); with Escherichia coli [11], 0.25 mg/L (≈ 0.774 µM); with Staphylococcus aureus [12], 1 mg/L (≈ 3.09 µM).

For the compound `Cc1c(C(=O)N/N=C/c2ccco2)[n+]([O-])cn1Cc1ccccc1`, the outcome (in the assay on Staphylococcus aureus [1]; in the assay with Escherichia coli [2]; in the assay on Candida albicans; in [3]; in the assay with Proteus vulgaris; in the assay on Enterococcus faecalis) was inactive. Further, the result with Staphylococcus aureus [4], in the assay on Pseudomonas aeruginosa and with Proteus mirabilis was inactive.

In the case of `Cc1c(C(=O)N/N=C/c2ccc(N(C)C)cc2)[n+]([O-])cn1Cc1ccccc1`, the outcome (with Staphylococcus aureus [1]; in the assay on Escherichia coli [2]; in the assay with Candida albicans; in assay [3]; in the assay with Proteus vulgaris; with Enterococcus faecalis) was inactive. For the same compound, the outcome in the assay with Staphylococcus aureus [4], in the assay with Pseudomonas aeruginosa and with Proteus mirabilis was inactive.

In the case of `Cc1c(C(=O)N/N=C/c2ccccc2)[n+]([O-])cn1Cc1ccccc1`, the outcome (in the assay with Staphylococcus aureus [1]; in the assay on Escherichia coli [2]; in the assay on Candida albicans; in assay [3]; with Proteus vulgaris; in the assay with Enterococcus faecalis) was inactive. Also, the result in the assay with Staphylococcus aureus [4], with Pseudomonas aeruginosa and in the assay with Proteus mirabilis was inactive.

`Cc1c(C(=O)N/N=C/c2ccc([N+](=O)[O-])cc2)[n+]([O-])cn1Cc1ccccc1`: the outcome (in the assay with Staphylococcus aureus [1]; in the assay on Escherichia coli [2]; with Candida albicans; in assay [3]; in the assay with Proteus vulgaris; in the assay on Enterococcus faecalis) was inactive. Moreover, the outcome in the assay on Staphylococcus aureus [4], in the assay with Pseudomonas aeruginosa and with Proteus mirabilis was inactive.

For the compound `COc1ccc(/C=N/NC(=O)c2c(C)n(Cc3ccccc3)c[n+]2[O-])cc1`, the result (in the assay with Staphylococcus aureus [1]; with Escherichia coli [2]; in the assay with Candida albicans; in assay [3]; in the assay on Proteus vulgaris; with Enterococcus faecalis) was inactive. For the same compound, the outcome in the assay with Staphylococcus aureus [4], in the assay on Pseudomonas aeruginosa and in the assay with Proteus mirabilis was inactive.

For the compound `C/C(=N\NC(=O)c1c(C)n(Cc2ccccc2)c[n+]1[O-])c1ccccc1`, the result (in the assay on Staphylococcus aureus [1]; with Escherichia coli [2]; with Candida albicans; in assay [3]; in the assay on Proteus vulgaris; in the assay with Enterococcus faecalis) was inactive. Besides, the result in the assay with Staphylococcus aureus [4], in the assay with Pseudomonas aeruginosa and in the assay on Proteus mirabilis was inactive.
